Series [1] concerns Hepatitis B virus. The series can be described thus: Antiviral activity against HBV infected in human HepG2.117 cells by qPCR analysis. It is filed as functional, organism-based. In a few lines: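 HepG2.117 cells (integrated genotype D HBV genome, Tet-off promoter; kept in 1 μg/mL doxycycline) were seeded at 20,000 cells/well and given serial compound dilutions (2% DMSO) for 3 days at 37 °C. Lysates were taken in 0.33% NP40. Intracellular HBV DNA was quantified by qPCR and EC50/EC90 derived. For serum shift, 40% human serum was present during incubation. Mean ± SEM, n=3 (serum) or 13.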
On the technique in general: Quantitative PCR measures a nucleic acid by following its amplification.

Series [2] can be described thus: Clearance in mouse. It counts as ADME, organism-based. As to conditions: in vivo.
The subject of series [3] is Mus musculus. The series can be described thus: Effect on HBsAg level in C57BL/6 mouse infected with AAV-Hepatitis B virus at 50 mg/kg, po bid for 56 days followed by induction of compound washout period for 14 days. It counts as functional, organism-based. As to conditions: time 70.0 day.
Series [4] in a line: Toxicity in C57BL/6 mouse infected with AAV-Hepatitis B virus assessed as change in body weight at 50 mg/kg, po bid for 56 days followed by induction of compound washout period for 14 days. It counts as organism-based. As to conditions: in vivo, 1680 h, time 70 day.
In series [5] the test system is Hepatitis B virus. The series can be described thus: Antiviral activity against AAV-Hepatitis B virus infected in C57BL/6 mouse assessed as reduction in baseline HBV DNA production at 50 mg/kg, po qd measured after 7 days. It is filed as functional. As to conditions: time 7 day.
For series [6], the system named is Mus musculus. The series is described as follows: Effect on HBeAg level in C57BL/6 mouse infected with AAV-Hepatitis B virus at 50 mg/kg, po bid for 56 days followed by induction of compound washout period for 14 days. It counts as functional, organism-based. As to conditions: time 70.0 day.
Series [7] deals with Hepatitis B virus. The series is described as follows: Antiviral activity against AAV-Hepatitis B virus infected in C57BL/6 mouse assessed as reduction in baseline HBV DNA production at 50 mg/kg, po bid for 56 days followed by induction of compound washout period measured after 7 days. As to conditions: time 63.0 day. It is filed as functional, organism-based.
The nature of series [8]: Toxicity in C57BL/6 mouse infected with AAV-Hepatitis B virus assessed as change in ALT level at 50 mg/kg, po bid for 56 days followed by induction of compound washout period for 14 days. As to conditions: in vivo, 1680 h, time 70 day. It is filed as organism-based.
Series [9] in a line: Metabolic stability in human liver microsomes assessed as half life at 1 uM incubated upto 60 mins in presence of NADPH. It counts as ADME, Microsome. In a few lines:
(§1)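 Compound at 1 μM incubated at 37 °C with liver microsomes of each species for 0, 15, 30 and 60 min, with and without NADPH; half-life determined.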
(In general: Liver microsomes are vesicles of endoplasmic reticulum, rich in cytochrome P450 enzymes.)

Series [10] is described as follows: Metabolic stability in mouse liver microsomes assessed as half life at 1 uM incubated upto 60 mins in presence of NADPH. It counts as ADME, Microsome. In a few lines:
as §1

The target in series [11] is hERG (KCNH2) (Homo sapiens, UniProt Q12809). The series is described as follows: Inhibition of hERG expressed in mammalian cells at 10 uM by automated patch-clamp technique relative to control. It counts as toxicity, cell-based. As to conditions: mammalian cells expressing hERG. Put shortly:
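Currents of hERG, Nav1.5 or Cav1.2 channels expressed in mammalian cells recorded by automated patch clamp (QPatch 48) at room temperature.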
On the technique in general: The hERG channel carries a current that helps repolarise heart muscle cells.

The structures appear in SMILES notation. Calls of active or inactive are those of the source. The calls are words filed in the database; no cut-off is given here.

Chain of hERG (KCNH2) (Q12809 whole entry): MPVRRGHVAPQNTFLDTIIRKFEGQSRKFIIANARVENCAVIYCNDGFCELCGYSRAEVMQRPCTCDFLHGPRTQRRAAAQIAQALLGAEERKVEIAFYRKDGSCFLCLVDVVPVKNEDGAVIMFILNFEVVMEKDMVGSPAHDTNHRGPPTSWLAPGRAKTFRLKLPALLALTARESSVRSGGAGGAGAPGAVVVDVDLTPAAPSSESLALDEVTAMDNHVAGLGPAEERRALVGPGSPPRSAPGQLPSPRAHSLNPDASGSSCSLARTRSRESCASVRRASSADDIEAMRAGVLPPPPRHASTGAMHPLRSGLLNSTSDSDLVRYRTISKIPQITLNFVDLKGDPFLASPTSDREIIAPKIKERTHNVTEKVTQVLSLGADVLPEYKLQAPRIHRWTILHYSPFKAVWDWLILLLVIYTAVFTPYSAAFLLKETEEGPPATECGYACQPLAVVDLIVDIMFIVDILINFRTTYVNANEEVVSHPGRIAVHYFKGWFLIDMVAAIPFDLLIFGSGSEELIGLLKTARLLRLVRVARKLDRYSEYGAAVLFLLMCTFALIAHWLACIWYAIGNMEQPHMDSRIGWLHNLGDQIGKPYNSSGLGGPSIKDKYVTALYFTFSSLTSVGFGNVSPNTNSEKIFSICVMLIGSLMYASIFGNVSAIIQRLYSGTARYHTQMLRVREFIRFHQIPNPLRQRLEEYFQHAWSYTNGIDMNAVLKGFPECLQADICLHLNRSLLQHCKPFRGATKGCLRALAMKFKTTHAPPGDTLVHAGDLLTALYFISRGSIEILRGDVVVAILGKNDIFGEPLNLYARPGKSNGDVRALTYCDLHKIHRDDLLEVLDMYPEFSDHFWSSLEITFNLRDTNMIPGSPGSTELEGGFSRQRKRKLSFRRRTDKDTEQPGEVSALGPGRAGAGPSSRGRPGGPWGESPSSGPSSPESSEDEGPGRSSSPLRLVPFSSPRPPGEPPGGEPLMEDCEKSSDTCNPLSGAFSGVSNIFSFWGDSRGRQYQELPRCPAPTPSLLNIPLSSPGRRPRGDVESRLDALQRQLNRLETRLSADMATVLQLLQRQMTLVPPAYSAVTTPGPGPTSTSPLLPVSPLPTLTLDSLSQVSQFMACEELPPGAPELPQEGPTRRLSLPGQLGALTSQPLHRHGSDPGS

The term EC50 denotes the midpoint of the concentration-response curve. Read a low EC50 as an effect from little substance. With `C#C[C@@H](C)NC(=O)C(=O)c1c(C)c(C(=O)Nc2ccc(F)c(C#N)c2)n(C)c1C`, in series [1], the EC50 is 1.32 nM.

Usually clearance stands for a measure of how efficiently the substance is removed, as volume per time. Compound `C#CCNC(=O)C(=O)c1c(C)c(C(=O)Nc2ccc(F)c(C#N)c2)n(C)c1C` displayed a clearance in [2] of 13.2 mL/min/kg. This compound also gave an EC50 in [1] of 2.88 nM.

Turning to `C#CC1(NC(=O)C(=O)c2c(C)c(C(=O)Nc3ccc(F)c(C#N)c3)n(C)c2C)CCS(=O)(=O)CC1`, the EC50 in [1] came out at 3.51 nM.

For the compound `C#CC1(NC(=O)C(=O)c2c(C)c(C(=O)Nc3ccc(F)c(C#N)c3)n(C)c2C)CCC1`, the EC50 in series [1] was determined as 0.73 nM.

`C[C@@H](NS(=O)(=O)c1cn(C)c(C(=O)Nc2ccnc(Cl)c2)c1F)C(F)(F)F`: the outcome in series [3], in series [6] and in series [7] was inactive. The Activity entry in series [4] is reported as “Non-toxic”; in [5], -2.5 log10IU/ml; in [8] it was “Non-toxic”.

`C#C[C@H](C)NC(=O)C(=O)c1c(C)c(C(=O)Nc2ccc(F)c(C#N)c2)n(C)c1C` gave a concentration giving a half-maximal response (EC50) in [1] of 0.98 nM.

Regarding `C#CC1(NC(=O)C(=O)c2c(C)c(C(=O)Nc3ccc(F)c(C#N)c3)n(C)c2C)CC(F)(F)C1`, in [1], a half-maximal effect (EC50) was put at 0.32 nM.

In series [1], `C#CCNC(=O)C(=O)c1c(C)c(C(=O)Nc2ccc(F)c(C(F)(F)F)c2)n(C)c1C` gave a concentration for a half-maximal effect (EC50) of 2.65 nM.

In general, half-life refers to how long it takes for the measured level to halve. By inhibition is commonly meant the share of the control response that was lost under treatment. With `C#CCNC(=O)C(=O)c1c(C)c(C(=O)Nc2ccc(F)c(F)c2)n(C)c1C`, the half-life at 1 µM in [9] is more than 60 min; in [10], 40.4 min. Moreover, the clearance in series [2] worked out at 78.2 mL/min/kg. This compound also yielded an inhibition at 10 µM in series [11] of 31.2%. Also, the 50% effective concentration (EC50) in [1] came to 2.6 nM.

With `C#CC(C)(C)NC(=O)C(=O)c1c(C)c(C(=O)Nc2ccc(F)c(C#N)c2)n(C)c1C`, the EC50 in [1] was 1.49 nM.

Consider `C#CC1(NC(=O)C(=O)c2c(C)c(C(=O)Nc3ccc(F)c(C#N)c3)n(C)c2C)CCCC1`, for which a half-maximal effect in [1] (EC50) was put at 1.99 nM.

Consider `C#CC1(NC(=O)C(=O)c2c(C)c(C(=O)Nc3ccc(F)c(C#N)c3)n(C)c2C)CCOCC1`, for which the concentration giving a half-maximal response (EC50) in series [1] amounted to 2.11 nM.

In series [2], `C#CCNC(=O)C(=O)c1c(C)c(C(=O)Nc2ccc(F)c(C)c2)n(C)c1C` gave a clearance of 54.3 mL/min/kg. In series [1], the midpoint of the response, the EC50, lay at 1.98 nM.

In [1], `C#CC1(NC(=O)C(=O)c2c(C)c(C(=O)Nc3ccc(F)c(C#N)c3)n(C)c2C)CC1` came in with an EC50 of 0.45 nM.

For the origin of these results see ChEMBL document CHEMBL6092224, “The Discovery and Preclinical Profile of ALG-000184, a Prodrug of the Potent Hepatitis B Virus Capsid Assembly Modulator ALG-001075” (J Med Chem, 2024).
